Screening results as filed in PubChem.
The list is not random: actives were taken first. Their share in the collection is about 1.3%.
LANA-H2B inh: blocks KSHV LANA binding to histone H2A/H2B; AID 2629; Q9QR71; 320,000 tested, 0.6% active; inhibition, % (concentration not given with the values); cell-free LANA-H2A/H2B peptide, fluorescence polarization; in the data active = inhibition mostly above about 10%, no sharp cut-off; inactive = mostly below about 6.7%
Target sequence (Q9QR71 whole entry, looked up): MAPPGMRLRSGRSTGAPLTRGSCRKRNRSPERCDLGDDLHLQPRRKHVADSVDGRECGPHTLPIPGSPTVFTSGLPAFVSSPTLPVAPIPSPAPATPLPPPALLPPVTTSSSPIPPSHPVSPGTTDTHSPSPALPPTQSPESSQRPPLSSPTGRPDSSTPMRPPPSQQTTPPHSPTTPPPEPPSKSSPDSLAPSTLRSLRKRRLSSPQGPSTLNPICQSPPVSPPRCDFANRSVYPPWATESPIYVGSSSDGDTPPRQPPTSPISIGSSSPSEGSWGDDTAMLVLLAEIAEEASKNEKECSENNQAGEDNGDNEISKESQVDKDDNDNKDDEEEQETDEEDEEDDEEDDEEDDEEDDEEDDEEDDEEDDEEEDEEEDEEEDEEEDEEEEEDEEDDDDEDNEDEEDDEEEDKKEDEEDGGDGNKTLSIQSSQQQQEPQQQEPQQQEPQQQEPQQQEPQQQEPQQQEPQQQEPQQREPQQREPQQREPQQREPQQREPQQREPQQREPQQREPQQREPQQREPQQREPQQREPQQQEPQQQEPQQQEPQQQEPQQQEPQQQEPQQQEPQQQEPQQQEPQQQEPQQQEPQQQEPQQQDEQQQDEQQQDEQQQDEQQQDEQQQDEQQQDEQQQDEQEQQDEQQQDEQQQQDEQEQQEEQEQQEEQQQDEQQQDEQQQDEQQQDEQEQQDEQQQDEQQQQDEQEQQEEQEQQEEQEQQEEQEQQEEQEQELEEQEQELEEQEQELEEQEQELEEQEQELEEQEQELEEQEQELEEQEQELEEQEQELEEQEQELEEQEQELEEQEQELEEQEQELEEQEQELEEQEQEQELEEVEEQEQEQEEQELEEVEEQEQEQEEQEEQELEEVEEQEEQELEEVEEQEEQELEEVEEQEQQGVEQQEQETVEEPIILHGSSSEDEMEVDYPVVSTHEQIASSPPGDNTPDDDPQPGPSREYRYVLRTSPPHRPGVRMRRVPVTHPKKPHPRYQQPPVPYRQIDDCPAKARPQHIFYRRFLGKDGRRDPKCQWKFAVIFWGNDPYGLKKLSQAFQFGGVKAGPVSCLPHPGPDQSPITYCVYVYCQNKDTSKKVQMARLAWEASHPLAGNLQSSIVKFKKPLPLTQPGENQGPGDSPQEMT
STK33 inh: blocks human STK33 kinase activity; purified STK33, MBP phosphorylation, ADP-Glo luminescence; AID 2661; inhibition, % at 10 µM; 320,000 tested, 0.073% active;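 active = inhibition at or above 25%, using the most active replicate where run in duplicate; inactive = inhibition below 25%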
TAG inh: inhibitors of triacylglycerol accumulation | inhibition, % at 12.5 µM | 230,000 tested, 0.66% active | AID 651582 | H9c2 cells, Nile Red lipid (TAG) fluorescence; cells loaded with 200 µM oleic acid;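 active = pattern-corrected inhibition of lipid staining of at least 50% with the nuclear-stain viability signal not falling by more than 50%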;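 note: 0% = DMSO wells and 100% = triacsin C control wells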
GSK3beta inhib: blocks human GSK3beta kinase activity; GST-GSK3beta kinase, ADP-Glo luminescence, 60 min; active compounds read low; activity score (negative = inhibition), % at 10 µM; AID 2097; 300,000 tested, 0.038% active;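 active = more than half of replicate wells score below -50%, meaning over 50% inhibition versus plate controls; inconclusive = some replicates but at most half score below -50%; inactive = no replicate scores below -50%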;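 note: 0% = median DMSO wells and -100% = median GW8510 positive control wells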
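Test system – GST-tagged human GSK3beta kinase, cell-free · Incubation – 60 min enzyme reaction, room temperature · Signal – ADP-Glo luminescence · Also added – peptide substrate and ATP at 25 µM · Controls – DMSO neutral wells and GW8510 at 20 µM as positive · Buffer or medium – Tris/MgCl2 kinase buffer · Measure – Luminescence-derived activity versus plate DMSO and GW8510 wells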
Lipid droplet: hepatic lipid droplet formation modulation | inhibition, % at 6.5 µM | AML12 mouse hepatocytes, oleate lipid droplets, BODIPY imaging | 240,000 tested, 0.4% active | AID 1656;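 active = lipid droplet intensity inhibited by at least 50%, with more than 500 cells counted; inconclusive = wells with under 300 cells, treated as cytotoxic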
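Assay system: AML12 mouse liver cells | Compound: 6.5 µM single-point dosing | Schedule: Overnight exposure | Technique: Fluorescence imaging, 20x objective, two fields per well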
GSK3 alpha inh: human GSK-3 alpha kinase inhibition; P49840; ADP-Glo luminescence, 60 min; inhibition, % at 10 µM; 320,000 tested, 0.1% active; AID 2650;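 active = more than half of replicates show inhibition above 20%; inconclusive = some but at most half of replicates above 20% inhibition; inactive = no replicate shows inhibition above 20%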;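 note: GST-tagged GSK-3 alpha with peptide substrate and 25 µM ATP; 0% = DMSO neutral wells and 100% = GW8510 positive control wells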
H9c2 TAG conf: confirmation of triacylglycerol accumulation inhibitors; AID 651629; inhibition, % at 12.5 µM; 990 tested, 71% active; shares compounds with TAG inh; H9c2 lipid accumulation, Nile Red fluorescence; cells loaded with 200 µM oleic acid;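 active = mean inhibition across replicates of 40% or more; inactive = mean inhibition below 40%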;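 note: plate controls were DMSO only wells for no effect and Triacsin C treated wells for full effect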
Numbers without * were called inactive; u = inconclusive; x = not tested or not shown.

SMILES	LANA-H2B inh	STK33 inh	TAG inh	GSK3beta inhib	Lipid droplet	GSK3 alpha inh	H9c2 TAG conf
O=C(c1ccc(F)cc1)C1CCN(C(=O)NC2CCCCC2)CC1	3	0	50*	-3	x	-2	29
COc1ccc(-c2noc(-c3ccccc3C(=O)Nc3cccnc3)n2)cc1OC	3	0	x	-1	3	0	x
c1cc(C2CCCCC2)ccc1Oc1nc(N2CCOCC2)nc(N2CCOCC2)n1	0	1	80*	0	x	1	52*
CC(=O)c1cccc(-c2ccnc3c2CC(C(=O)NCc2ccco2)O3)c1 (centres undefined)	x	x	57*	x	x	x	59*
CCC(=O)Nc1ccc(-c2nnc(-c3ccccc3)o2)cc1	-1	0	52*	0	x	1	43*
CN(Cc1ccccc1)C(=O)c1ccccc1C(=O)OCC(=O)N(Cc1ccccc1)C(C)(C)C	-3	2	9	x	x	-2	x
Nc1c(C(=O)NCc2ccccc2)sc2nc(N3CCOCC3)c3c(c12)CCCC3	-2	0	55*	0	x	1	42*
Cc1cc(NC(=O)CSc2nc3ccccc3c(=O)n2C2CCCC2)no1	-1	0	90*	2	x	-2	69*
Cc1cc(C)c2cc(C#N)c(NCCOC(=O)c3ccccc3C)nc2c1	-3	-2	x	2	x	-4	x
CN1N=C(N)c2cn(C3OC(COP(=O)(O)O)C(O)C3O)c3ncnc1c23 (centres undefined)	x	x	52*	x	x	x	64*
CCOc1cc(-c2nc(-c3ccccc3)c(-c3cc([N+](=O)[O-])ccc3C)[nH]2)ccc1O	9	0	x	-3	9	x	x
COc1ccc(Cl)cc1NC(=O)CSc1nnc(COc2ccccc2)n1N	2	0	54*	3	21	-3	30
O=C(CC1C[C@H](C(=O)N2CCOCC2)[C@@]2(CCC3CCCC3)c3[nH]c4ccccc4c3CCN2C1=O)NCC12CC3CC(CC(C3)C1)C2 (some centres undefined)	-1	-1	61*	x	x	-1	56*
O=C(Nc1nc2ccccc2[nH]1)c1cccc(Br)c1	1	7	x	0	2	-2	x
O=C(CC1C[C@H](C(=O)N2CCOCC2)[C@@]2(CCC3CCCC3)c3[nH]c4ccccc4c3CCN2C1=O)NCCN1CCOCC1 (some centres undefined)	-4	-1	8	x	x	-1	x
COC(=O)[C@]1(CC(C)C)N[C@H](c2ccc(-c3ccc(F)cc3)cc2)[C@@H]2C(=O)N(C)C(=O)[C@@H]21	-1	0	56*	1	x	x	43*
CCn1c(SCC(=O)Nc2nc(-c3ccc(C)cc3)cs2)nnc1-c1ccccc1O	1	0	80*	-2	24	0	68*
CCC(=O)N(Cc1cc(=O)[nH]c2ccccc12)c1ccc(OC)cc1	-2	-1	x	-1	-26	4	x
COC(=O)C1=C(C)N(Cc2ccccc2)C(=NCc2cc(OC)c(OC)c(OC)c2)N[C@H]1c1ccc(Br)cc1	0	3	62*	x	x	7	62*
O=C(COc1ccc(Br)cc1CNC1CCCCC1)NCCc1ccccc1	1	0	59*	-3	-7	0	39
CCN(CC)CCNc1ncnc2c1sc1nc(N3CCCC3)c3c(c12)CC(C)(C)OC3	6	0	56*	-8	x	3	45*
CCCCCCCCCCCCCCCC[n+]1ccc(C(N)=O)cc1	10	20	x	x	6	2	x
Cc1cccc(N2CCN(C(=O)c3c(-c4ccccc4Cl)noc3C)CC2)c1C	3	-2	71*	-5	-200	-1	66*
CSCCC(NS(=O)(=O)c1ccc(Cl)cc1)C(=O)OCC(=O)N1CCOCC1 (centres undefined)	1	-1	-5	3	x	-5	x
CC(C)(C)NC(=O)C[C@H]1C[C@H](C(=O)N2CCOCC2)[C@@]2(CCC3CCCC3)c3[nH]c4cc(-c5ccco5)ccc4c3CCN2C1=O	x	x	44	x	x	x	x
SMILES	LANA-H2B inh	STK33 inh	TAG inh	GSK3beta inhib	Lipid droplet	GSK3 alpha inh	H9c2 TAG conf
COc1ccc(NC(=O)c2ccc3nc(C)c(N(C)C(=O)CCc4ccccc4)n3c2)cc1OC	x	x	-1	x	x	x	x
Cc1c(C(=O)NCc2ccccc2)oc2ccc(S(=O)(=O)N3CCC4(CC3)OCCO4)cc12	3	0	-6	2	36	-4	x
COc1ccc(-c2ccc3[nH]c4c(c3c2)CCN2C[C@@H]([C@H](C)O)[C@@H](N(C)C(=O)Nc3cc(Cl)cc(Cl)c3)C[C@@H]42)cc1	x	x	28	x	x	x	x
Cc1ccc(/C=C(\C#N)c2nn(-c3ccccc3)c(N)c2C#N)cc1	1	-2	x	-3	12	-3	x
O=C(NC1CCN(C(=O)NC2CCCCC2)CC1)c1cccc(F)c1	-1	0	x	-1	8	-3	x
Cc1cc(Cl)ccc1OCC(=O)Nn1c(C)ccc1C	-4	-2	5	-1	3	1	x
CCOc1cc2c(cc1O)CCC1C2CCC2(C)C(O)CCC12 (centres undefined)	x	x	73*	x	x	x	57*
CC(C)N(C(=O)[C@H]1C[C@H](CC(=O)NCc2cccc(C(F)(F)F)c2)C(=O)N2CCc3c([nH]c4ccc(Cl)cc34)[C@]12C)C(C)C	x	x	57*	x	x	x	82*
Cc1ccc(-n2ncc(-c3nnc(SCC(=O)NC4CCCC4)o3)c2N)cc1C	-2	0	55*	-2	x	1	37
C=CC[C@@H](CC(=O)N[C@@H](CO)Cc1ccccc1)C(=O)N[C@H](COC(=O)[C@@H](CC=C)Cc1ccc(F)cc1)Cc1ccccc1	2	0	-23	x	x	0	x
COc1ccc(C(CNC(=O)c2oc3ccccc3c2C)N2CCCC2)cc1 (centres undefined)	-1	-1	5	x	x	-1	x
Nc1c(S(=O)(=O)c2cccs2)c2nc3ccccc3nc2n1Cc1ccc2c(c1)OCO2	1	-4	x	0	x	0	x
O=C(CSc1nc2ccc(Nc3nc(N4CCOCC4)nc(N4CCOCC4)n3)cc2s1)Nc1ccccc1F	6	0	73*	-5	9	x	78*
Cc1ccc(C(=O)SC2=NCCS2)cc1	-4	0	x	1	-3	-3	x
Cc1onc(-c2ccccc2Cl)c1C(=O)N1CCN(C=O)CC1	-2	0	10	-6	9	-2	x
COc1cccc(Cn2c3ccc(NC(=O)CCc4ccc(F)cc4)cc3c(=O)n2C)c1	x	x	52*	x	x	x	69*
COCCS(=O)(=O)N(Cc1ccc(Br)cc1)[C@@H](C)C(=O)OC	x	x	53*	x	x	x	-3
COc1cccc(C(=O)O/N=C(\N)Cc2ccc(Cl)cc2)c1	1	1	x	2	18	-2	x
CC(C)Cc1ccc(CN2CCCC(NC(=O)c3ccoc3)C2)cc1 (centres undefined)	3	-1	-10	-3	-15	2	x
C=CC[C@H](CC(=O)N(CCO)Cc1ccccc1)C(=O)N[C@H](COC(=O)[C@@H](CC=C)Cc1ccc(F)cc1)C(C)(C)C	1	0	37	x	x	3	x
CN1CCN(c2ccc([N+](=O)[O-])cc2C(=O)c2ccc(Br)cc2)CC1	3	0	x	0	x	1	x
